A selection: hits, their analogues and other compounds. The true share with any hit is near 29%.
CYP2C9 activ = human CYP2C9 activators, primary screen, biochemical, luminescence; Cytochrome P450 2C9 (Homo sapiens), P11712; recombinant CYP2C9, luciferin-H conversion; hits give high values; factor 1 = untreated enzyme, 0 = blocked; activation factor at 5 µM; 96,000 compounds, 1.4% hits;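 active means activation factor of 2 or more for CYP2C9 at a 5 µM dose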;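 further: 0 = sulfaphenazole-blocked wells and 1 = vehicle-only wells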
Target sequence (P11712 whole entry, looked up): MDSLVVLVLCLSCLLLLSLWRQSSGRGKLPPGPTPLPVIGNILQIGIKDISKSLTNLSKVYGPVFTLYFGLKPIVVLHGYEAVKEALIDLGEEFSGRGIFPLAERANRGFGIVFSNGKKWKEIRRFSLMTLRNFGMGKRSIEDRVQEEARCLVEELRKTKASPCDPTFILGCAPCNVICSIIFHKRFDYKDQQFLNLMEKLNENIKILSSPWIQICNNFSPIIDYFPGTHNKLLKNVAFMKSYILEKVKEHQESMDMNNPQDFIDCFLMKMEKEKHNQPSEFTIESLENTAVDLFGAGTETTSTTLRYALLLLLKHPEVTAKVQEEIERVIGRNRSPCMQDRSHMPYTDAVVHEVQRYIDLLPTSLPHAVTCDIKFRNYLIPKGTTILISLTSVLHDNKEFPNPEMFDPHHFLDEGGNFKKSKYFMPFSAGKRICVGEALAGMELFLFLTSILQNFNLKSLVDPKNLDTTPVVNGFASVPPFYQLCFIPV
CYP2C9 inhib = blockers of cytochrome P450 2C9 activity – biochemical, luminescence, ADME assay, primary screen; P11712; CYP2C9 Supersomes, luciferin-H conversion; inhibition, % at 5 µM; 96,000 compounds, 20% hits;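 active means blocking of liver enzyme CYP2C9 beyond about 50% at 5 µM, limit read from the data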
tolC growth inh = growth inhibitors of E. coli tolC mutant, primary screen, strain BW25113 ΔtolC::kan, 384-well; OD615; growth inhibition, % at 10 µM (by protocol); 65,000 compounds, 2.2% hits; AID 573, 2007;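 active means growth inhibition at or above a cutoff equal to the mean over every tested compound plus 3 SD, cut at about 60% in these data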;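 further: growth measured after 20 h incubation at 37 °C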
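Test system – E. coli BW25113 ΔtolC::kan, tolC deletion mutant strain · Detection – OD at 615 nm · Buffer or medium – LB with kanamycin 50 µg/mL · Times – 20 h compound exposure of bacteria at 37 °C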
CYP2C19 inh = blockers of cytochrome P450 2C19 activity – biochemical, luminescence, ADME assay, primary screen; CYP2C19 Supersomes, luciferin-H EGE luminescence, 30 min; inhibition, % at 5 µM; 96,000 compounds, 21% hits; AID 778, 2007;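 active means CYP2C19 inhibition above a set limit at 5 µM in the primary screen, cut at about 50% in these data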;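 further: plate controls were negative control wells for no effect and 2.5 mM tranylcypromine positive control for full effect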
CYP2C19 activ = human CYP2C19 activators, primary screen, biochemical, luminescence | Cytochrome P450 2C19 (Homo sapiens), P33261 | 96,000 tested, under 10 active | activation factor at 5 µM | recombinant CYP2C19, luciferin-H EGE luminescence; hits give high values; 0 = fully inhibited enzyme, 1 = untreated enzyme;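 active means activation factor of at least 2 at 5 µM in the primary screen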;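 further: 0 = wells with 2.5 mM tranylcypromine and 1 = vehicle-only wells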
Ecoli WT expand = growth inhibitors of wild-type E. coli, primary screen, strain BW25113, expanded library, OD600; OD600 absorbance; 98,000 compounds, 0.15% hits; growth inhibition, % at 100 µM;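 active means growth inhibition above about 50% at one test dose, limit read from the data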;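 further: growth measured after 20 h incubation at 37 °C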
Starred values were filed as active, the others as inactive; nt = not tested or not shown.

SMILES | CYP2C9 activ | CYP2C9 inhib | tolC growth inh | CYP2C19 inh | CYP2C19 activ | Ecoli WT expand
CC(=NCc1cccnc1)c1c(O)n(C2CCCCC2)c(=O)[nH]c1=O | 0.5 | 51.1* | -7.9 | 98.9* | 0 | -5.0
CCC(=O)c1c(O)n(C2CCCCCC2)c(=O)[nH]c1=O | 0.8 | 19.5 | 54.6 | 17.8 | 0.8 | 6.0
Cc1ccc(CS(=O)(=O)CCC(=O)N2CCC3(CC2)OCCO3)cc1 | 1.2 | -17.0 | -15.4 | -17.7 | 1.2 | 3.0
CCOP(=O)(CN(CC)CCNP(=O)(OCC)OCC)OCC | 1.1 | -9.1 | nt | -7.2 | 1.1 | 0.0
Cn1c(O)c(/C=N/c2ccccn2)c(=O)n(C)c1=O | 1 | 3.1 | -8.3 | -10.0 | 1.1 | -4.0
Cc1ccc(C2C(S(C)(=O)=O)=C(O)C(=O)N2c2ccccc2)cc1 (stereo unspecified) (tested in a mixture with another compound) | 1.1 | -8.5 | 74.9* | -2.7 | 1 | 4.0
O=C(c1ccco1)c1cn(Cc2ccc(Cl)cc2)c2ccccc12 | 0.1 | 93.6* | nt | 83.5* | 0.2 | -31.0
OCc1cnc[nH]1 | nt | nt | -18.3 | nt | nt | nt
C=Cn1ccnc1P(=S)(c1ccn(C)c1)c1nccn1C=C | 1.1 | -14.5 | -6.6 | -8.7 | 1.1 | 0.0
CC(=NCc1cccnc1)c1c(O)n(-c2ccccc2C)c(=O)[nH]c1=O | 0.4 | 60.4* | nt | 83.7* | 0.2 | 4.0
Cc1cccnc1-n1c(C)nc2ccccc2c1=O | 1.1 | -11.8 | nt | -16.7 | 1.2 | 0.0
CCC1(c2ccccc2)C(=O)N(COC)C(=O)N(COC)C1=O | 0.9 | 12.2 | -5.6 | 79.4* | 0.2 | -5.0
Cc1sc2c(c1C)C(c1ccc(C(C)(C)C)cc1)=NCC(=O)N2CC(=O)Nc1nccs1 | 0.7 | 27.6 | nt | 10.5 | 0.9 | -4.0
Cc1cccc(NC(=O)CSc2nnc([C@@H](N)Cc3c[nH]c4ccccc34)o2)c1C | 0.6 | 44.0 | 11.2 | 18.5 | 0.8 | 6.0
CCOC(=O)c1c(C)n(CCOC)c2ccc(O)cc12 | 0.6 | 35.1 | -5.0 | 69.2* | 0.3 | 3.0
CCOC(=O)C(O)(c1cn(C)c2ccccc12)C(F)(F)F (stereo unspecified) | 2.6* | -163.7 | -2.9 | 9.4 | 0.9 | 4.0
Cc1cccc(N2C(=O)NC(=O)C3(Cc4cc(C)ccc4N(C)C3)C2=O)c1 (stereo unspecified) | 0.4 | 63.4* | 42.5 | 13.4 | 0.9 | 1.0
CCCN(CC#CCO)CCC | nt | nt | 6.8 | nt | nt | -6.0
CCOC(=O)N1CCC(NC(=O)CCc2nc(C3=CCN(C)CC3)no2)CC1 | 1 | 1.7 | -11.4 | 0.6 | 1 | 5.0
Cc1ccc2c(c1)N(CCC(=O)N1CCC3(CC1)OCCO3)C(=O)C(C)O2 (stereo unspecified) | 1.3 | -29.7 | -13.8 | 89.2* | 0.1 | 1.0
O=P(O)(O)C#Cc1ccccc1 | 0.8 | 20.5 | -4.3 | -2.9 | 1 | -6.0
[O-][n+]1onc2c1CCC1N(O)CCC21O (stereo unspecified) | 0.9 | 7.0 | -17.1 | -15.6 | 1.2 | -1.0
CCOC(=O)N1CCN(C(C)C(=O)c2c[nH]c3ccccc23)CC1 (stereo unspecified) | 0.2 | 83.7* | -6.8 | 92.4* | 0.1 | 6.0
Cc1nonc1-c1nc(-c2nonc2N)n[nH]1 | 0.9 | 7.3 | -18.2 | -3.5 | 1 | 0.0
Cc1ccc2c(c1)N(CCC(=O)N1CCC3(CC1)OCCO3)C(=O)CO2 | 1.8 | -77.0 | -17.0 | 95.1* | 0 | 4.0
SMILES | CYP2C9 activ | CYP2C9 inhib | tolC growth inh | CYP2C19 inh | CYP2C19 activ | Ecoli WT expand
O=C1C(=O)c2ccccc2-c2ccccc21 | 0.1 | 93.3* | nt | 98.1* | 0 | 30.0
Cc1cc(C)n(CCOC(=O)C2C(C=C(Cl)Cl)C2(C)C)n1 (stereo unspecified) | 0.3 | 74.9* | 48.2 | 91.8* | 0.1 | 4.0
Nc1ccccc1N=Cc1c(O)n(CCC2=CCCCC2)c(=O)[nH]c1=O | 0.7 | 31.6 | -3.7 | 19.8 | 0.8 | -8.0
CC(=NCc1cccnc1)c1c(O)n(-c2ccc(C)cc2)c(=O)[nH]c1=O | 0.9 | 12.7 | -37.0 | 22.1 | 0.8 | -8.0
CCCCc1nc2ccccc2c(=O)n1-c1ccc(O)cc1 | nt | nt | -2.4 | nt | nt | 5.0
O=C(C1CCN(S(=O)(=O)c2ccccc2)CC1)N1CCC2(CC1)OCCO2 | 0.9 | 11.3 | nt | 5.5 | 0.9 | 1.0
CCCCCCCSc1cc(OC)c(CCN(C)C)cc1OC | 1 | -1.0 | nt | 66.9* | 0.3 | 67.0*
CC12CN3C(O)C(C)(C1)CC(C)(C2)C3O (stereo unspecified) | 1 | -1.0 | -8.7 | 10.4 | 0.9 | -1.0
CCOC(=O)c1c(C)n(CCN2CCN(C)CC2)c2ccc(OC)cc12 | 0.9 | 13.3 | -3.7 | 6.9 | 0.9 | 11.0
c1ccc2c(c1)CNc1ccccc1O2 | 0.9 | 8.3 | -10.1 | 48.5 | 0.5 | 17.0
CCN1CCN(Cc2cc(Br)cc(Br)c2O)CC1 | 0.9 | 9.0 | nt | 60.5* | 0.4 | 6.0
CCC(=NCCCN(CC)CC)c1c(O)n(C2CCCCC2)c(=O)[nH]c1=O | 0.9 | 7.8 | -30.3 | 56.3* | 0.4 | -7.0
COc1ccc(C(CC(=O)N2CCC3(CC2)OCCO3)NS(=O)(=O)c2ccc(C)cc2)cc1 (stereo unspecified) | 1.4 | -37.2 | 0.6 | 10.3 | 0.9 | 7.0
ClCCNc1nc2ccc(Cl)cc2[nH]1 | 0.9 | 12.2 | nt | 26.7 | 0.7 | 54.0*
CCOC(=O)c1cc2c(cn1)[nH]c1ccccc12 | nt | nt | 9.6 | nt | nt | nt
COc1ccc2c(c1)CC1(CN2C)C(=O)NC(=O)N(c2ccc(F)cc2)C1=O (stereo unspecified) | 0.3 | 70.7* | -15.2 | 19.3 | 0.8 | 1.0
COc1ccc2c(c1)CC1(CN2C)C(=O)NC(=O)N(c2ccc(C)cc2)C1=O (stereo unspecified) | 0.4 | 62.2* | -3.2 | 14.4 | 0.9 | 6.0
CCC(=Nc1ccc(OC)cc1OC)c1c(O)n(C2CCCCC2)c(=O)[nH]c1=O | 0.9 | 10.6 | 76.9* | -9.7 | 1.1 | 0.0
C1=C(CCNCc2ccccc2)CCCC1 | 0.8 | 18.9 | nt | 70.2* | 0.3 | 94.0*
Cc1ccc(-n2c(O)c(C=NC3CCCC3)c(=O)[nH]c2=O)c(C)c1 | 0.9 | 10.5 | -16.2 | 94.3* | 0.1 | 2.0
C=Cn1ccnc1P(=S)(c1nccn1C=C)C1CCCCC1 | 0.9 | 14.7 | 26.9 | 70.3* | 0.3 | 5.0
O=C1NC(=O)C(Cc2cccs2)C(=O)N1 | 1.2 | -18.5 | 0.7 | -24.5 | 1.2 | -6.0
CCCCCSc1cc(OC)c(CCN)cc1OC | 0.5 | 45.2 | nt | 96.5* | 0 | 5.0
CCC(=NCc1ccco1)c1c(O)n(C2CCCCC2)c(=O)[nH]c1=O | 0.5 | 51.1* | 14.8 | 96.0* | 0 | -6.0

Compound activity (PubChem)
